Measured values published in ChEMBL document CHEMBL1132117, “Novel potential agents for human cytomegalovirus infection: synthesis and antiviral activity evaluation of benzothiadiazine dioxide acyclonucleosides” (J Med Chem, 1999).
≈ marks a conversion by molar mass, not a printed value.

What was measured:
[1] = tested on: Human immunodeficiency virus 1; test: Concentration of the required to protect CEM cells of Human T-lymphocyte against Cytopathogenicity of HIV-1(III-B) by 50%; assay type: functional, organism-based; conditions: Human immunodeficiency virus 1, CCRF-CEM
Outline: (§1)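 CEM cells at 4 × 10⁵ cells/mL infected with HIV-1 (IIIB) or HIV-2 (ROD) at ~100 CCID₅₀/mL, then mixed with serial compound dilutions. Giant cell formation scored microscopically after 4 days. Triplicate assays.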

Human alphaherpesvirus 3 [2] = test: The concentration required to reduce virus plaque formation by 50% was measured on YS strain of VZV expressing viral thymidine kinase(TK+); assay type: functional, organism-based
[3] = tested on: Human immunodeficiency virus 2; test: Concentration of the required to protect CEM cells of Human T-lymphocyte against Cytopathogenicity of HIV-2 by 50%; assay type: functional, organism-based; conditions: Human immunodeficiency virus 2, CCRF-CEM; outline: as §1
HEL [4] = test: The concentration required to reduce cell growth by 50% was measured on Human Embryonic Lung (HEL) cells; assay type: functional
Outline: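 HEL fibroblasts seeded at 5 × 10³ cells/well and grown 24 h, then given compound dilutions in duplicate. Cells counted with a Coulter counter after 3 days at 37 °C in 5% CO₂.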

Human betaherpesvirus 5 [5] = test: The concentration required to reduce virus plaque formation by 50% was measured on AD-169 strains of human cytomegalovirus; assay type: functional, organism-based
Human alphaherpesvirus 3 [6] = test: The concentration required to reduce virus plaque formation by 50% was measured on YS/Rstrain of VZV expressing viral thymidine kinase(TK-); assay type: functional, organism-based
Human betaherpesvirus 5 [7] = test: The concentration required to reduce virus plaque formation by 50% was measured on Davis strains of human cytomegalovirus; assay type: functional, organism-based
Human alphaherpesvirus 3 [8] = test: The concentration required to reduce virus plaque formation by 50% was measured on OKA strain of VZV expressing viral thymidine kinase(TK+); assay type: functional, organism-based
CCRF-CEM = test: The concentration required to reduce 50% cell viability on CEM cells of Human T-lymphocyte; assay type: functional
Outline: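 Uninfected CEM cells exposed to compound dilutions. Triplicate assays.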

HEL [9] = test: The minimum cytotoxic concentration was measured on Human Embryonic Lung (HEL) cells; assay type: functional
Outline: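 Minimum toxic concentration is the lowest concentration giving a microscopically detectable change in morphology of normal HEL cells. Duplicate assays.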

Human alphaherpesvirus 3 [10] = test: The concentration required to reduce virus plaque formation by 50% was measured on 07/1 strain of VZV expressing viral thymidine kinase(TK-); assay type: functional, organism-based

O=C1c2ccccc2NS(=O)(=O)N1COCCO
EC50 [1]: > 40 µg/mL
IC50 (Human alphaherpesvirus 3 [2]): > 50 µg/mL
EC50 [3]: > 40 µg/mL
CC50 (HEL [4]): 160 µg/mL (≈ 588 µM)
IC50 (Human betaherpesvirus 5 [5]): > 50 µg/mL
IC50 (Human alphaherpesvirus 3 [6]): > 50 µg/mL
IC50 (Human betaherpesvirus 5 [7]): > 50 µg/mL
IC50 (Human alphaherpesvirus 3 [8]): > 50 µg/mL
CC50 (CCRF-CEM): > 200 µg/mL
MCC (HEL [9]): > 50 µg/mL
IC50 (Human alphaherpesvirus 3 [10]): > 50 µg/mL

O=C1c2ccccc2NS(=O)(=O)N1Cc1ccccc1
EC50 [1]: > 200 µg/mL
IC50 (Human alphaherpesvirus 3 [2]): > 50 µg/mL
EC50 [3]: > 200 µg/mL
CC50 (HEL [4]): > 50 µg/mL
IC50 (Human betaherpesvirus 5 [5]): > 20 µg/mL
IC50 (Human alphaherpesvirus 3 [6]): > 50 µg/mL
IC50 (Human betaherpesvirus 5 [7]): > 20 µg/mL
IC50 (Human alphaherpesvirus 3 [8]): > 50 µg/mL
CC50 (CCRF-CEM): > 200 µg/mL
MCC (HEL [9]): 50 µg/mL
IC50 (Human alphaherpesvirus 3 [10]): 48 µg/mL (≈ 166 µM)

CC(=O)OCCOCN1c2ccccc2C(=O)NS1(=O)=O
EC50 [1]: > 200 µg/mL
IC50 (Human alphaherpesvirus 3 [2]): > 50 µg/mL
EC50 [3]: > 200 µg/mL
CC50 (HEL [4]): > 200 µg/mL
IC50 (Human betaherpesvirus 5 [5]): > 50 µg/mL
IC50 (Human alphaherpesvirus 3 [6]): > 50 µg/mL
IC50 (Human betaherpesvirus 5 [7]): > 50 µg/mL
IC50 (Human alphaherpesvirus 3 [8]): > 50 µg/mL
CC50 (CCRF-CEM): > 200 µg/mL
MCC (HEL [9]): > 50 µg/mL
IC50 (Human alphaherpesvirus 3 [10]): > 50 µg/mL

CC(=O)OCCOCN1C(=O)c2ccccc2NS1(=O)=O
EC50 [1]: > 200 µg/mL
IC50 (Human alphaherpesvirus 3 [2]): > 50 µg/mL
EC50 [3]: > 200 µg/mL
CC50 (HEL [4]): > 200 µg/mL
IC50 (Human betaherpesvirus 5 [5]): > 50 µg/mL
IC50 (Human alphaherpesvirus 3 [6]): > 50 µg/mL
IC50 (Human betaherpesvirus 5 [7]): > 50 µg/mL
IC50 (Human alphaherpesvirus 3 [8]): > 50 µg/mL
CC50 (CCRF-CEM): > 200 µg/mL
MCC (HEL [9]): > 50 µg/mL
IC50 (Human alphaherpesvirus 3 [10]): > 50 µg/mL

O=C1NS(=O)(=O)N(COCc2ccccc2)c2ccccc21
EC50 [1]: > 40 µg/mL
IC50 (Human alphaherpesvirus 3 [2]): > 50 µg/mL
EC50 [3]: > 40 µg/mL
CC50 (HEL [4]): > 50 µg/mL
IC50 (Human betaherpesvirus 5 [5]): > 50 µg/mL
IC50 (Human alphaherpesvirus 3 [6]): > 50 µg/mL
IC50 (Human betaherpesvirus 5 [7]): > 50 µg/mL
IC50 (Human alphaherpesvirus 3 [8]): > 50 µg/mL
CC50 (CCRF-CEM): > 200 µg/mL
MCC (HEL [9]): > 50 µg/mL
IC50 (Human alphaherpesvirus 3 [10]): > 50 µg/mL

CC(=O)OCCOCN1c2ccccc2C(=O)N(Cc2ccccc2)S1(=O)=O
EC50 [1]: > 40 µg/mL
IC50 (Human alphaherpesvirus 3 [2]): > 50 µg/mL
EC50 [3]: > 40 µg/mL
CC50 (HEL [4]): 100 µg/mL (≈ 247 µM)
IC50 (Human betaherpesvirus 5 [5]): > 20 µg/mL
IC50 (Human alphaherpesvirus 3 [6]): > 20 µg/mL
IC50 (Human betaherpesvirus 5 [7]): > 50 µg/mL
IC50 (Human alphaherpesvirus 3 [8]): 42 µg/mL (≈ 104 µM)
CC50 (CCRF-CEM): 103 µg/mL (≈ 255 µM)
MCC (HEL [9]): 50 µg/mL
IC50 (Human alphaherpesvirus 3 [10]): 44 µg/mL (≈ 109 µM)

O=C(OCCOCN1c2ccccc2C(=O)N(Cc2ccccc2)S1(=O)=O)c1ccccc1
EC50 [1]: > 40 µg/mL
IC50 (Human alphaherpesvirus 3 [2]): > 20 µg/mL
EC50 [3]: > 40 µg/mL
CC50 (HEL [4]): 17 µg/mL (≈ 36.4 µM)
IC50 (Human betaherpesvirus 5 [5]): 13 µg/mL (≈ 27.9 µM)
IC50 (Human alphaherpesvirus 3 [6]): 12 µg/mL (≈ 25.7 µM)
IC50 (Human betaherpesvirus 5 [7]): > 20 µg/mL
IC50 (Human alphaherpesvirus 3 [8]): > 20 µg/mL
CC50 (CCRF-CEM): 100 µg/mL (≈ 214 µM)
MCC (HEL [9]): 50 µg/mL
IC50 (Human alphaherpesvirus 3 [10]): > 20 µg/mL

O=C1c2ccccc2N(COCCO)S(=O)(=O)N1Cc1ccccc1
EC50 [1]: > 40 µg/mL
IC50 (Human alphaherpesvirus 3 [2]): > 50 µg/mL
EC50 [3]: > 40 µg/mL
CC50 (HEL [4]): 125 µg/mL (≈ 345 µM)
IC50 (Human betaherpesvirus 5 [5]): > 20 µg/mL
IC50 (Human alphaherpesvirus 3 [6]): > 20 µg/mL
IC50 (Human betaherpesvirus 5 [7]): > 50 µg/mL
IC50 (Human alphaherpesvirus 3 [8]): 43 µg/mL (≈ 119 µM)
CC50 (CCRF-CEM): 89 µg/mL (≈ 246 µM)
MCC (HEL [9]): > 50 µg/mL
IC50 (Human alphaherpesvirus 3 [10]): 55 µg/mL (≈ 152 µM)

O=C1NS(=O)(=O)N(COCCO)c2ccccc21
EC50 [1]: > 40 µg/mL
IC50 (Human alphaherpesvirus 3 [2]): > 50 µg/mL
EC50 [3]: > 40 µg/mL
CC50 (HEL [4]): 112 µg/mL (≈ 411 µM)
IC50 (Human betaherpesvirus 5 [5]): > 50 µg/mL
IC50 (Human alphaherpesvirus 3 [6]): > 50 µg/mL
IC50 (Human betaherpesvirus 5 [7]): > 50 µg/mL
IC50 (Human alphaherpesvirus 3 [8]): > 50 µg/mL
CC50 (CCRF-CEM): 15 µg/mL (≈ 55.1 µM)
MCC (HEL [9]): > 50 µg/mL
IC50 (Human alphaherpesvirus 3 [10]): > 50 µg/mL

CCCOCN1c2ccccc2C(=O)NS1(=O)=O
EC50 [1]: > 40 µg/mL
IC50 (Human alphaherpesvirus 3 [2]): > 50 µg/mL
EC50 [3]: > 40 µg/mL
CC50 (HEL [4]): > 50 µg/mL
IC50 (Human betaherpesvirus 5 [5]): > 50 µg/mL
IC50 (Human alphaherpesvirus 3 [6]): > 50 µg/mL
IC50 (Human betaherpesvirus 5 [7]): > 50 µg/mL
IC50 (Human alphaherpesvirus 3 [8]): > 50 µg/mL
CC50 (CCRF-CEM): > 200 µg/mL
MCC (HEL [9]): > 50 µg/mL
IC50 (Human alphaherpesvirus 3 [10]): > 50 µg/mL

C#CCOCN1c2ccccc2C(=O)N(Cc2ccccc2)S1(=O)=O
EC50 [1]: > 8 µg/mL
IC50 (Human alphaherpesvirus 3 [2]): 24 µg/mL (≈ 67.3 µM)
EC50 [3]: > 8 µg/mL
CC50 (HEL [4]): > 50 µg/mL
IC50 (Human betaherpesvirus 5 [5]): 12 µg/mL (≈ 33.7 µM)
IC50 (Human alphaherpesvirus 3 [6]): 13 µg/mL (≈ 36.5 µM)
IC50 (Human betaherpesvirus 5 [7]): 12 µg/mL (≈ 33.7 µM)
IC50 (Human alphaherpesvirus 3 [8]): 21 µg/mL (≈ 58.9 µM)
CC50 (CCRF-CEM): 23 µg/mL (≈ 64.5 µM)
MCC (HEL [9]): 50 µg/mL
IC50 (Human alphaherpesvirus 3 [10]): 11 µg/mL (≈ 30.9 µM)

O=C1c2ccccc2N(Cc2ccccc2)S(=O)(=O)N1COCc1ccccc1
EC50 [1]: 15 µg/mL (≈ 36.7 µM)
IC50 (Human alphaherpesvirus 3 [2]): > 5 µg/mL
EC50 [3]: 20 µg/mL (≈ 49 µM)
CC50 (HEL [4]): > 40 µg/mL
IC50 (Human betaherpesvirus 5 [5]): 3.5 µg/mL (≈ 8.57 µM)
IC50 (Human alphaherpesvirus 3 [6]): 3 µg/mL (≈ 7.34 µM)
IC50 (Human betaherpesvirus 5 [7]): 3.7 µg/mL (≈ 9.06 µM)
IC50 (Human alphaherpesvirus 3 [8]): > 5 µg/mL
CC50 (CCRF-CEM): 100 µg/mL (≈ 245 µM)
MCC (HEL [9]): 20 µg/mL
IC50 (Human alphaherpesvirus 3 [10]): > 5 µg/mL

O=C1c2ccccc2N(COCc2ccccc2)S(=O)(=O)N1Cc1ccccc1
EC50 [1]: > 8 µg/mL
IC50 (Human alphaherpesvirus 3 [2]): 20 µg/mL (≈ 49 µM)
EC50 [3]: > 8 µg/mL
CC50 (HEL [4]): > 50 µg/mL
IC50 (Human betaherpesvirus 5 [5]): 8 µg/mL (≈ 19.6 µM)
IC50 (Human alphaherpesvirus 3 [6]): > 5 µg/mL
IC50 (Human betaherpesvirus 5 [7]): 11 µg/mL (≈ 26.9 µM)
IC50 (Human alphaherpesvirus 3 [8]): 20 µg/mL (≈ 49 µM)
CC50 (CCRF-CEM): 25 µg/mL (≈ 61.2 µM)
MCC (HEL [9]): > 50 µg/mL
IC50 (Human alphaherpesvirus 3 [10]): > 5 µg/mL

Nc1nc2c(ncn2COCCO)c(=O)[nH]1 [ACYCLOVIR]
CC50 (HEL [4]): > 200 µg/mL
MCC (HEL [9]): > 50 µg/mL

Nc1nc2c(ncn2COC(CO)CO)c(=O)[nH]1 [GANCICLOVIR]
CC50 (HEL [4]): > 50 µg/mL
IC50 (Human betaherpesvirus 5 [5]): 1.2 µg/mL (≈ 4.7 µM)
IC50 (Human betaherpesvirus 5 [7]): 1.9 µg/mL (≈ 7.44 µM)
MCC (HEL [9]): > 50 µg/mL
